Results from ChEMBL document CHEMBL3779767, “Identification of potent and selective MTH1 inhibitors” (Bioorg Med Chem Lett, 2016).
Blank lines part the entries; values can stand above or below the compound they belong to. The source made the active and inactive calls. The rule behind the calls is not given here.

Assays:
MRC5 [1] = assay: Cytotoxicity against human MRC5 cells assessed as change in phenotypic response; format: cell-based
A549 [2] = assay: Antiproliferative activity against human A549 cells assessed as change in phenotypic response; format: functional, cell-based
HMEC [3] = assay: Cytotoxicity against human HMEC cells assessed as change in phenotypic response; format: cell-based
SAOS-2 [4] = assay: Antiproliferative activity against human Saos2 cells assessed as change in phenotypic response; format: functional, cell-based
MDA-MB-231 [5] = assay: Antiproliferative activity against human MDA-MB-231 cells assessed as change in phenotypic response; format: functional, cell-based
Liver microsome [6] = assay: Intrinsic clearance in human liver microsomes at 1 uM up to 40 mins by LC-MS/MS analysis; format: ADME
[7] = Efflux ratio of permeability in MDCK cells; format: ADME, cell-based, Canis lupus familiaris; conditions: dog
In short: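 Permeability measured across a confluent MDCK cell monolayer, with the efflux ratio reported alongside the permeability value.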

SW480 [8] = assay: Antiproliferative activity against human SW480 cells assessed as change in phenotypic response; format: functional, cell-based
NCI-H460 [9] = assay: Antiproliferative activity against human NCI-H460 cells assessed as change in phenotypic response; format: functional, cell-based
[10] = Plasma protein binding in human plasma at 10 uM after 4 hrs by LC-MS/MS analysis; format: ADME, cell-free; conditions: read-out: PPB (converted)
[11] = Permeability across MDCK cells; format: ADME, cell-based, Canis lupus familiaris; conditions: dog, read-out: permeability
In short: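 Measured across a confluent MDCK cell monolayer; apparent permeability is reported together with the efflux ratio.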

U2OS [12] = assay: Antiproliferative activity against human U2OS cells assessed as change in phenotypic response; format: functional, cell-based
BJ [13] = assay: Cytotoxicity against human BJ cells assessed as change in phenotypic response; format: cell-based
[14] = Cytotoxicity against human 293T cells assessed as change in phenotypic response; format: cell-based; conditions: hek-293t
HeLa [15] = assay: Antiproliferative activity against human HeLa cells assessed as change in phenotypic response; format: functional, cell-based
[16] = Cytotoxicity against human WI38 cells assessed as change in phenotypic response; format: cell-based; conditions: wi-38
HCT-116 [17] = assay: Antiproliferative activity against human HCT116 cells assessed as change in phenotypic response; format: functional, cell-based
[18] = Cytotoxicity against human WI38 cells assessed as change in phenotypic response measured after prolonged treatment; format: cell-based; conditions: wi-38
U2OS [19] = assay: Antiproliferative activity against human U2OS cells assessed as change in phenotypic response measured after prolonged treatment; format: functional, cell-based
SAOS-2 [20] = assay: Antiproliferative activity against human Saos2 cells assessed as change in phenotypic response up to 50 uM; format: functional, cell-based
HMEC [21] = assay: Cytotoxicity against human HMEC cells assessed as change in phenotypic response measured after prolonged treatment; format: cell-based
[22] = Half life in mouse liver microsomes; format: ADME
In short: (§1)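 Incubated with human or mouse liver microsomes; the read-out was intrinsic clearance alongside half-life, given in hours.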

NCI-H460 [23] = assay: Antiproliferative activity against human NCI-H460 cells assessed as change in phenotypic response measured after prolonged treatment; format: functional, cell-based
[24] = Cytotoxicity against human 293T cells assessed as change in phenotypic response up to 50 uM; format: cell-based; conditions: hek-293t
[25] = Cytotoxicity against human WI38 cells assessed as change in phenotypic response up to 50 uM; format: cell-based; conditions: wi-38
NCI-H358 [26] = assay: Antiproliferative activity against human NCI-H358 cells assessed as change in phenotypic response up to 50 uM; format: functional, cell-based
BJ [27] = assay: Cytotoxicity against human BJ cells assessed as change in phenotypic response measured after prolonged treatment; format: cell-based
MDA-MB-231 [28] = assay: Antiproliferative activity against human MDA-MB-231 cells assessed as change in phenotypic response up to 50 uM; format: functional, cell-based
A549 [29] = assay: Antiproliferative activity against human A549 cells assessed as change in phenotypic response up to 50 uM; format: functional, cell-based
HeLa [30] = assay: Antiproliferative activity against human HeLa cells assessed as change in phenotypic response measured after prolonged treatment; format: functional, cell-based
U2OS [31] = assay: Antiproliferative activity against human U2OS cells assessed as change in phenotypic response up to 50 uM; format: functional, cell-based
[32] = Cytotoxicity against human 293T cells assessed as change in phenotypic response measured after prolonged treatment; format: cell-based; conditions: hek-293t
HCT-116 [33] = assay: Antiproliferative activity against human HCT116 cells assessed as change in phenotypic response up to 50 uM; format: functional, cell-based
BJ [34] = assay: Cytotoxicity against human BJ cells assessed as change in phenotypic response up to 50 uM; format: cell-based
HCT-116 [35] = assay: Antiproliferative activity against human HCT116 cells assessed as change in phenotypic response measured after prolonged treatment; format: functional, cell-based
UOK 262 [36] = assay: Antiproliferative activity against human UOK 262 cells assessed as change in phenotypic response up to 50 uM; format: functional, cell-based
[37] = Half life in human plasma; format: ADME, cell-free
In short: (§2)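 Plasma stability was measured in human and rat plasma, with half-life reported in hours.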

MRC5 [38] = assay: Cytotoxicity against human MRC5 cells assessed as change in phenotypic response up to 50 uM; format: cell-based
NCI-H358 [39] = assay: Antiproliferative activity against human NCI-H358 cells assessed as change in phenotypic response measured after prolonged treatment; format: functional, cell-based
HeLa [40] = assay: Antiproliferative activity against human HeLa cells assessed as change in phenotypic response up to 50 uM; format: functional, cell-based
SAOS-2 [41] = assay: Antiproliferative activity against human Saos2 cells assessed as change in phenotypic response measured after prolonged treatment; format: functional, cell-based
[42] = Plasma protein binding in human; format: ADME, cell-free; conditions: read-out: PPB (converted)
[43] = Half life in human liver microsomes; format: ADME; in short: as §1
Liver microsome [44] = assay: Intrinsic clearance in human liver microsomes; format: ADME
SW480 [45] = assay: Antiproliferative activity against human SW480 cells assessed as change in phenotypic response measured after prolonged treatment; format: functional, cell-based
A549 [46] = assay: Antiproliferative activity against human A549 cells assessed as change in phenotypic response measured after prolonged treatment; format: functional, cell-based
MRC5 [47] = assay: Cytotoxicity against human MRC5 cells assessed as change in phenotypic response measured after prolonged treatment; format: cell-based
MDA-MB-231 [48] = assay: Antiproliferative activity against human MDA-MB-231 cells assessed as change in phenotypic response measured after prolonged treatment; format: functional, cell-based
SW480 [49] = assay: Antiproliferative activity against human SW480 cells assessed as change in phenotypic response up to 50 uM; format: functional, cell-based
HMEC [50] = assay: Cytotoxicity against human HMEC cells assessed as change in phenotypic response up to 50 uM; format: cell-based
[51] = Half life in rat plasma; format: ADME, cell-free; in short: as §2
[52] = Intrinsic clearance in mouse liver microsomes; format: ADME
NCI-H460 [53] = assay: Antiproliferative activity against human NCI-H460 cells assessed as change in phenotypic response up to 50 uM; format: functional, cell-based
UOK 262 [54] = assay: Antiproliferative activity against human UOK 262 cells assessed as change in phenotypic response measured after prolonged treatment; format: functional, cell-based

- CLH (Liver microsome [6]): 54 µL/min/mg
- efflux ratio [7]: 0.8
- fraction unbound at 4 h, 10 µM [10]: 0.08
- Papp [11]: 30 ×10⁻⁶ cm/s
SMILES: CNc1cc(-c2cccc(Cl)c2Cl)nc(N)n1
- Activity (MRC5 [1]): Toxic
- Activity (A549 [2]): Active
- Activity (HMEC [3]): Toxic
- Activity (SAOS-2 [4]): Active
- Activity (MDA-MB-231 [5]): Active
- Activity (SW480 [8]): Active
- Activity (NCI-H460 [9]): Active
- Activity (U2OS [12]): Active
- Activity (BJ [13]): Toxic
- Activity [14]: Toxic
- Activity (HeLa [15]): Active
- Activity [16]: Toxic
- Activity (HCT-116 [17]): Active

- half-life [22]: 0.3 h
- efflux ratio [7]: 0.8
- half-life [37]: 19 h
- Papp [11]: 37 ×10⁻⁶ cm/s
- fraction unbound [42]: 0.06
- half-life [43]: 0.5 h
- CLH (Liver microsome [44]): 82 µL/min/mg
- half-life [51]: 20 h
- CLH [52]: 280 µL/min/mg
SMILES: Cc1cnc(N)nc1OCC(C)(C)C
- Activity [18]: Non-toxic
- Activity (U2OS [19]): inactive
- Activity (SAOS-2 [20]): inactive
- Activity (HMEC [21]): Non-toxic
- Activity (NCI-H460 [23]): inactive
- Activity [24]: Non-toxic
- Activity [25]: Non-toxic
- Activity (NCI-H358 [26]): inactive
- Activity (BJ [27]): Non-toxic
- Activity (MDA-MB-231 [28]): inactive
- Activity (A549 [29]): inactive
- Activity (HeLa [30]): inactive
- Activity (U2OS [31]): inactive
- Activity [32]: Non-toxic
- Activity (HCT-116 [33]): inactive
- Activity (BJ [34]): Non-toxic
- Activity (HCT-116 [35]): inactive
- Activity (UOK 262 [36]): inactive
- Activity (MRC5 [38]): Non-toxic
- Activity (NCI-H358 [39]): inactive
- Activity (HeLa [40]): inactive
- Activity (SAOS-2 [41]): inactive
- Activity (SW480 [45]): inactive
- Activity (A549 [46]): inactive
- Activity (MRC5 [47]): Non-toxic
- Activity (MDA-MB-231 [48]): inactive
- Activity (SW480 [49]): inactive
- Activity (HMEC [50]): Non-toxic
- Activity (NCI-H460 [53]): inactive
- Activity (UOK 262 [54]): inactive

SMILES: Nc1nc(NC2CC2)cc(-c2cccc(Cl)c2Cl)n1
- Activity (MRC5 [1]): Toxic
- Activity (A549 [2]): Active
- Activity (HMEC [3]): Toxic
- Activity (SAOS-2 [4]): Active
- Activity (MDA-MB-231 [5]): Active
- Activity (SW480 [8]): Active
- Activity (NCI-H460 [9]): Active
- Activity (U2OS [12]): Active
- Activity (BJ [13]): Toxic
- Activity [14]: Toxic
- Activity (HeLa [15]): Active
- Activity [16]: Toxic
- Activity (HCT-116 [17]): Active
